High-throughput results deposited in PubChem by several laboratories.
Hits are enriched below; roughly 3% of the tested compounds scored in any of these assays.
MC4R antagonist = blocks human MC4R cAMP signaling; AID 540295; MC4R-expressing cells, MTII-stimulated cAMP, LANCE TR-FRET; 360,000 compounds, 0.48% hits; P32245; inhibition, % at 6.5 µM;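 active = inhibition above its plate's cutoff, the mean of tested wells on that plate plus 3 SD, cut at about 29% in these data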
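Test system: U2OS cells stably expressing human melanocortin 4 receptor (MC4R); also added: Melanotan II challenge; compound: 6.5 µM single dose; timing: 30-min compound preincubation, 1-h Melanotan II challenge, 1-h detection, room temperature; signal: Eu-cAMP/anti-cAMP TR-FRET, emission 671 nm; repeats: one well per compound, no replicates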
Beta2AR agonist = agonists of human beta-2 adrenergic receptor inducing internalization; P07550; 340,000 compounds, 0.43% hits; response, % (no concentration beside the values); AID 504454; Am2.2-beta2AR cells, FAP receptor internalization, flow cytometry;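 active = response above a set limit, near 3 SD of response in nonfluorescent compounds, cut at about 42% in these data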
Target sequence (P07550 whole entry, looked up): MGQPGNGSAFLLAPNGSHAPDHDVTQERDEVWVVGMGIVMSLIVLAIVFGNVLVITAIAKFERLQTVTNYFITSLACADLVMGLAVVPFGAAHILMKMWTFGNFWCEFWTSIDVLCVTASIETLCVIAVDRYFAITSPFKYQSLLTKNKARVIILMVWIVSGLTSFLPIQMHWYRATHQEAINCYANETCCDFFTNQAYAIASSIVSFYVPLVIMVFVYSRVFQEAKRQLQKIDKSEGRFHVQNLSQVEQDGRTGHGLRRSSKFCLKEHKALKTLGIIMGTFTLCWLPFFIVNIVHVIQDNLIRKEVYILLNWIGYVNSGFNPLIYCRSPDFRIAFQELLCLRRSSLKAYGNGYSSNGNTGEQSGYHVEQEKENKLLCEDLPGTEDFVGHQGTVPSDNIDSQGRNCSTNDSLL
ABHD5 PLIN5 PPI = blocks binding of human ABHD5 to perilipin-5. Q00G26+Q8WTS1. Split G. princeps luciferase complementation, luminescence, 4 h. inhibition, % at 4 µM. 360,000 compounds, 0.78% hits;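 active = inhibition above the mean inhibition across every tested compound plus 3 SD, cut at about 22% in these data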
PfGluPho inh = PfG6PD (Plasmodium falciparum) enzyme inhibition. PfGluPho enzyme, NADPH resazurin-diaphorase fluorescence. 350,000 compounds, 0.78% hits. AID 504690. inhibition, % at 20 µM;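 active = inhibition reaching at least a set limit at 20 µM in the primary screen, cut at about 59% in these data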
MC4R ag barr = human MC4R agonism via beta-arrestin. U2OS MC4R beta-arrestin complementation, luminescence; percent of melanotan II response, DMSO zero. activation, % at 8.9 µM. P32245. 360,000 compounds, 0.98% hits. AID 540308;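 active = activation above a per-plate cutoff, the mean activation of sample wells on that plate plus 3 SD, cut at about 8% in these data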
ABHD5 PLIN5 conf = confirmation of human ABHD5-PLIN5 interaction inhibitors; shares compounds with ABHD5 PLIN5 PPI; inhibition, % at 4 µM; biochemical ABHD5-PLIN5 interaction, luminescence; AID 651612; 2,200 compounds, 67% hits; in the data active = inhibition above about 23%
HNF4 counter = counter-screen for ABHD5-PLIN5 inhibitors: HNF4 split-luciferase; 2,200 compounds, 77% hits; shares compounds with ABHD5 PLIN5 PPI; inhibition, % at 4 µM; AID 651674; HNF4 dimerization, luminescence, biochemical;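 active = mean inhibition across replicate wells exceeding the computed hit threshold, cut at about 13% in these data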;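 also: light from luciferase halves that rejoin when HNF4 fusion proteins dimerize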
Hits are given with their value; . = inactive; / = no result shown.

SMILES | MC4R antagonist | Beta2AR agonist | ABHD5 PLIN5 PPI | PfGluPho inh | MC4R ag barr | ABHD5 PLIN5 conf | HNF4 counter
COC(=O)C[C@]1(C(=O)OC)CN(C#N)N(c2ccc(Cl)cc2)C12c1ccccc1-c1ccccc12 | . | . | 78 | . | . | 98 | 97
O=C1CN(O)C(c2ccccc2Cl)=c2cc(Br)ccc2=N1 | . | . | . | . | . | / | /
Cc1ccc(N2C(=O)NC(=O)/C(=C\c3cnc(-c4ccccc4)nc3)C2=O)cc1 | . | . | 30 | . | . | 86 | 92
CCOc1ccc(N2C(=O)NC(=O)/C(=C/c3cnc(SC)nc3)C2=O)cc1 | . | . | 28 | . | . | 71 | 87
CC(C)(C)n1nnnc1C(C1CC1)N1CCC2(CC1)C(=O)NCN2c1ccccc1 (stereo not given) | / | / | . | / | / | / | /
CCOC(=O)[C@]12Cc3cc(Cl)ccc3[C@H]1N(C)C(=O)c1ccccc12 | / | / | . | / | / | / | /
Cc1cccc(-n2c(O)c(C=NCc3cccnc3)c(=O)[nH]c2=O)c1C | . | . | . | . | . | / | /
COC(=O)C1=C(c2ccc3ccccc3c2)C[C@@H]2CC[C@H]1N2C | . | . | . | . | . | / | /
CSc1ncc(/C=C2/C(=O)NC(=O)N(c3ccc(Cl)cc3)C2=O)cn1 | . | . | 42 | . | . | 78 | 91
CNS(=O)(=O)c1ccc(N=Cc2c(O)n(-c3ccccc3)c(=O)[nH]c2=O)cc1 | . | . | 40 | . | . | . | 22
CN1C2CCC1/C(=C/c1ccccn1)C(=O)/C2=C\c1ccccn1 | . | . | 98 | . | . | 104 | 109
O=c1[nH]c(=O)n(-c2cccc(Cl)c2)c(O)c1/C=N/c1ccccn1 | . | . | 26 | . | . | . | 27
COc1cc(C)c(-c2nc(CN3C[C@@H]4C[C@@H](C3)c3cccc(=O)n3C4)c(C)o2)cc1C | . | . | . | . | . | / | /
COc1cc(/C=C2/C(=O)NC(=O)N(c3ccc(C)cc3)C2=O)cc(OC)c1OC | . | . | . | . | . | / | /
C=CCn1c(O)c(C(C)=Nc2cccc(C(F)(F)F)c2)c(=O)[nH]c1=O | . | . | 98 | . | . | . | 18
CNS(=O)(=O)c1ccc(N=Cc2c(O)n(-c3cccc(C)c3)c(=O)[nH]c2=O)cc1 | . | . | . | . | . | / | /
COC(=O)[C@@H]1[C@@H](C(=O)OC)C2(c3ccccc3-c3ccccc32)N(c2ccc(Cl)cc2)N1C#N | . | . | 78 | . | . | 97 | 96
COC(=O)C1=C(C(=O)OC)C2OC1c1cc3ccccc3cc12 | . | . | 81 | . | . | 78 | 109
O=P1(NCCCn2cc[n+](Cc3nc4ccccc4[nH]3)c2)C=C(c2ccccc2)OC(c2ccccc2)=C1 | . | . | 26 | . | . | . | .
COC(=O)C1=C(c2cc3ccccc3o2)C[C@@H]2CC[C@H]1N2C(=O)NCc1ccco1 | . | . | 23 | . | . | . | .
C=C1C(=O)OC2CC3(C)OC3CCC(C)=CC(OC(C)=O)C12 (stereo not given) | . | . | 33 | . | . | 45 | 70
COC1C(OC(=O)c2ccc(C)[nH]2)C(O)C(Oc2ccc3c(O)c(NC(=O)c4ccc(O)c(CC=C(C)C)c4)c(=O)oc3c2Cl)OC1(C)C (stereo not given) | . | . | . | . | . | / | /
Clc1cccc(N2Cc3cc(-c4ccccc4)ccc3-n3nncc3C2)c1 | / | / | 72 | / | / | 47 | 27
COC(=O)C1(C(=O)O)Cc2cc([N+](=O)[O-])ccc2N2CCCC21 (stereo not given) | . | . | . | . | . | / | /
CSc1ncc(/C=C2/C(=O)NC(=O)N(c3ccc(C)cc3)C2=O)cn1 | . | . | . | . | . | / | /
O=[N+]([O-])c1cccnc1N1CCCNCC1 | . | . | . | . | . | / | /
C=CCn1c(O)c(C(C)=Nc2cccc(C(=O)O)c2)c(=O)[nH]c1=O | . | . | . | . | . | / | /
CN1CCC(N(C)c2nc(-c3ccc([N+](=O)[O-])cc3)nc3ccccc23)CC1 | . | . | 29 | . | . | . | .
Cc1ccccc1-n1c(/C=C/c2ccccn2)nc2ccccc2c1=O | . | . | . | . | . | / | /
